Measurements collected from several papers.
Each line is one published result; the experiments were not run side by side.
Target: Interferon-induced, double-stranded RNA-activated protein kinase (EIF2AK2, Homo sapiens, UniProt P19525)

SMILES | observed | method | concentration | remaining binding
O=C(NCc1ncc(C(F)(F)F)cc1Cl)c1ccc2c(c1)C1(CCS(=O)(=O)CC1)[C@@H](C1CC1)N2S(=O)(=O)c1ccc(F)cc1 | cell-free assay | competition with immobilised ligand | 1 µM | 97%
FC(F)(F)Oc1cccc(-c2cnc3ccc(-c4ccncc4)nn23)c1 | cell-free assay | competition with immobilised ligand | 5 µM | 65%
Cc1cnc(Nc2ccc(C(=O)N3CCC(N4CCCC4)CC3)cc2)nc1-c1cc2ccccc2s1 | binding | competition with immobilised ligand | 1 µM | 7%
CN(C)c1ncc(F)c(-c2cnn3ncccc23)n1 | binding | – | 1 µM | 100%
COc1cnc(Nc2cccc(S(N)(=O)=O)c2)nc1N1CCN(c2ccccc2)C(=O)C1 | binding | competition with immobilised ligand | 1 µM | 99%
COc1ccnn2ncc(-c3ccnc(N(C)C)n3)c12 | binding | – | 1 µM | 100%
O=C(c1ccc(Nc2ncc(Cl)c(-c3cc4ccccc4s3)n2)cc1)N1CCC(N2CCCC2)CC1 | binding | competition with immobilised ligand | 1 µM | 22%
O=C(Nc1c[nH]nc1C(=O)NC1CCNCC1)c1cc(F)cc(F)c1 | binding | competition with immobilised ligand | 1 µM | 100%
O=C(c1ccc(Nc2nccc(-c3cc4ccccc4s3)n2)cc1)N1CCC(N2CCCC2)CC1 | binding | competition with immobilised ligand | 1 µM | 21%
CC1CCCN1c1nccc(-c2cnn3ncccc23)n1 (centres unmarked) | binding | – | 1 µM | 100%
CN(C)C(=O)Cn1cc(-c2nc(C3(c4ccc(-c5cnc(N)nc5)cc4)CC3)no2)cn1 | cell-free assay | competition with immobilised ligand | 1 µM | 100%
Cc1cnn2ncc(-c3ccnc(N(C)C)n3)c2c1 | binding | – | 1 µM | 100%
CS(=O)(=O)N1CCCC(NC(=O)[C@H](CCC2CCCCC2)NC(=O)c2ccc(CNC(=O)c3cnc4ccccn34)cc2)C1 (some centres unmarked) | cell-free assay | competition with immobilised ligand | 0.1 µM | 47%
CN(CCCC(F)(F)F)c1nccc(-c2cnn3ncccc23)n1 | binding | – | 1 µM | 100%
CN(C)c1ncnc(-c2ccc3nc(Nc4cc(CN5CCN(C(=O)CC(F)(F)F)CC5)ccn4)[nH]c3c2)c1Cl | cell-free assay | competition with immobilised ligand | 1 µM | 100%
Nc1ncc2c(n1)-c1c([nH]c3ccc(C#CC4CC4)cc13)CCCC2 | binding | competition with immobilised ligand | 1 µM | 100%
O=C(O)c1cc(-c2ccc(C3CCNCC3)cc2)c2ccc(-c3ccc(C(F)(F)F)cc3)cc2c1 | cell-free assay | competition with immobilised ligand | 1 µM | 100%
N[C@H]1CCN(c2nccc(-c3cnn4ncccc34)n2)C1 | binding | – | 1 µM | 100%
CC(=O)C1=C(C)N(c2cccc(C(F)(F)F)c2)C(=O)N[C@@H]1c1ccc(C#N)nc1 | cell-free assay | competition with immobilised ligand | 1 µM | 83.4%
CNC(=O)[C@@H]1CC[C@@H](n2c(-c3ccc4cnccc4c3)nc3ccc(C(=O)NCc4cccc(C(N)=O)c4)cc32)C1 | binding | competition with immobilised ligand | 1 µM | 94%
